Values joined by “and” are separate entries in the source; they are usually repeats but may differ in a detail not shown here. Equal entries are not always repeated.
Key:
[1] = target: Receptor-type tyrosine-protein kinase FLT3 (Homo sapiens) (UniProt P36888); assay: Inhibition of FLT3 (unknown origin) at 10 uM after 30 mins by HTRF method
Caspase-3 (Homo sapiens) = target: T1, Caspase-3 (Homo sapiens) (UniProt P42574); assay: Activation of procaspase-3 (unknown origin) using Ac-DEVD-pNa as substrate at 10 uM after 2 hrs by spectrophotometry
T1 sequence (whole entry): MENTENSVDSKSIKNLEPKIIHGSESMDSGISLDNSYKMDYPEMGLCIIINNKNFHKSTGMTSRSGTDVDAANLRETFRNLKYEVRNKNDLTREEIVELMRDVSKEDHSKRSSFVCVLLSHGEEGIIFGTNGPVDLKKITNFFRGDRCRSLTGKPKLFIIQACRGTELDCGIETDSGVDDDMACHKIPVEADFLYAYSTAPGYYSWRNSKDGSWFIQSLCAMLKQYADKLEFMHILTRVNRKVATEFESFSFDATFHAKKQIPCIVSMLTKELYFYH

Tubulin (Homo sapiens) = Tubulin (Homo sapiens) (UniProt P68371+Q9H4B7+P0DPH7+P68366+Q13509+Q71U36+P04350+Q3ZCM7+P07437+P68363+Q9BQE3+Q6PEY2+Q13885+Q9BVA1+Q9BUF5); assay: Inhibition of tubulin (unknown origin) at 10 uM measured for 20 mins by turbidity method; format: protein-complex assay
[2] = Cytotoxicity against human H460 cells after 72 hrs by MTT assay; format: functional, cell-based; settings: NCI-H460, 72 h
Outline: (§1)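 MTT assay on HT29, H460, A549 and MDA-MB-231 cells with oncrasin-1 and PAC-1 as positive controls; IC50 from three independent experiments.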

[3] = target: Platelet-derived growth factor receptor beta (Homo sapiens) (UniProt P09619); assay: Inhibition of PDGFR-beta (unknown origin) at 10 uM after 30 mins by HTRF method
MDA-MB-231 = assay: Cytotoxicity against human MDA-MB-231 cells after 72 hrs by MTT assay; format: functional, cell-based; settings: MDA-MB-231, 72 h; outline: as §1
A549 = assay: Cytotoxicity against human A549 cells after 72 hrs by MTT assay; format: functional, cell-based; settings: A549, 72 h; outline: as §1
[4] = target: Vascular endothelial growth factor receptor 2 (Homo sapiens) (UniProt P35968); assay: Inhibition of KDR (unknown origin) at 10 uM after 30 mins by HTRF method
HT-29 [5] = assay: Cell cycle arrest in human HT-29 cells assessed as accumulation at G0/G1 phase AT 10 uM after 48 hrs by propidium iodide staining-based assay (reference value: 54.11%); format: functional
HT-29 [6] = assay: Cytotoxicity against human HT-29 cells after 72 hrs by MTT assay; format: functional, cell-based; outline: as §1

Chain of Receptor-type tyrosine-protein kinase FLT3 (Homo sapiens) (P36888 whole entry): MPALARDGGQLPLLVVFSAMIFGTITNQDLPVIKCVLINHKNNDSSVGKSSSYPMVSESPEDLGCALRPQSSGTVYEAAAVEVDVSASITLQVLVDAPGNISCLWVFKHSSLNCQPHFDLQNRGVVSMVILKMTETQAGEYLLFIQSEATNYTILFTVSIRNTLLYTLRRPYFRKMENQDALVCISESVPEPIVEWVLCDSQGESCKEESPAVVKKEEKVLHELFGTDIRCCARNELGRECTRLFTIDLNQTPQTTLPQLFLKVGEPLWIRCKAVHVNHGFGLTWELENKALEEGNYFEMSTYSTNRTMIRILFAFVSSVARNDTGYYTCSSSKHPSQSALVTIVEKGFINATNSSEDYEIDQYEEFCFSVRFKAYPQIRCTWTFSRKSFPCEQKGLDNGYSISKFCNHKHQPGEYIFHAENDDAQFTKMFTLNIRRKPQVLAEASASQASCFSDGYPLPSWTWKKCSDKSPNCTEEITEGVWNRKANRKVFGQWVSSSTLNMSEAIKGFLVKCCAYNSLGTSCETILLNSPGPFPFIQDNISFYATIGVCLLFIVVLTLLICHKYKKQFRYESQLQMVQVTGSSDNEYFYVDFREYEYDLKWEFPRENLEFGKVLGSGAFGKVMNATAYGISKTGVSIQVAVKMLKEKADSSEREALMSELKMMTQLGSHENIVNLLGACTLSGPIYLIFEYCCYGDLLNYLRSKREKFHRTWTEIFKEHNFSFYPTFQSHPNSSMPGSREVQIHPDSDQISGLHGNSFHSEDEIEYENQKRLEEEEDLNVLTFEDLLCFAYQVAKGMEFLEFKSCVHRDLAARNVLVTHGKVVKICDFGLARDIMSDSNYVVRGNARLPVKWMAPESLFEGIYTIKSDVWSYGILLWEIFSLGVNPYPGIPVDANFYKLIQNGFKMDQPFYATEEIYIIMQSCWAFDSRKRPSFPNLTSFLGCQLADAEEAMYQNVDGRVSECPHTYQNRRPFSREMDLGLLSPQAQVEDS
Chain of Platelet-derived growth factor receptor beta (Homo sapiens) (P09619 whole entry): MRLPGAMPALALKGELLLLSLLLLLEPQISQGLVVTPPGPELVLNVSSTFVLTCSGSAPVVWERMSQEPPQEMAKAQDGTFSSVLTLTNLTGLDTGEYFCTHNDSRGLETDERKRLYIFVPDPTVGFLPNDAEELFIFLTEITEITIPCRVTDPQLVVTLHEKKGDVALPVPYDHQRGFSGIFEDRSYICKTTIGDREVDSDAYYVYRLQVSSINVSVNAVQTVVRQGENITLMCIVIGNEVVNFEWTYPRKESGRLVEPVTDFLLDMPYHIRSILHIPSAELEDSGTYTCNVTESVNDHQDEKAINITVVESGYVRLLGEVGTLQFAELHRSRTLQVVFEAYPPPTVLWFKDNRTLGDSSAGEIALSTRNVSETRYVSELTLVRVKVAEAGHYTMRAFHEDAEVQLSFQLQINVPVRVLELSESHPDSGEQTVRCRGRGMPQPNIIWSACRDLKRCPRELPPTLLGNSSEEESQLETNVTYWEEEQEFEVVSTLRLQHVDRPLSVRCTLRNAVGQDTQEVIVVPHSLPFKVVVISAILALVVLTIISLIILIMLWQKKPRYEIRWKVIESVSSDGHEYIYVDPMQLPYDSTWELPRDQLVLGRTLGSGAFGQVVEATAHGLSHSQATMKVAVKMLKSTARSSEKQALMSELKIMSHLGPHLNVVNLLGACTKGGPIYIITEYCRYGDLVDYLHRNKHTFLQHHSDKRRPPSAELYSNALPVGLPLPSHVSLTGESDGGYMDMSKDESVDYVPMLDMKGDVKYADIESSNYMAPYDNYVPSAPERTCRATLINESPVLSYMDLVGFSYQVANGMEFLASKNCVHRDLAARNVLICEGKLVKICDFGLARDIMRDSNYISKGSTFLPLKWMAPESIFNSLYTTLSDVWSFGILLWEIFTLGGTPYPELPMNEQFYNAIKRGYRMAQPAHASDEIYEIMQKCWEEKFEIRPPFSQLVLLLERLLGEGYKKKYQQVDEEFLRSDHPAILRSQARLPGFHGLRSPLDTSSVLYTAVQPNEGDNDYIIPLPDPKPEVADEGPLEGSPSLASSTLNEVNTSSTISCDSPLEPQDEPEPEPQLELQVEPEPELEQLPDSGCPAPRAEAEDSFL
Chain of Vascular endothelial growth factor receptor 2 (Homo sapiens) (P35968 whole entry): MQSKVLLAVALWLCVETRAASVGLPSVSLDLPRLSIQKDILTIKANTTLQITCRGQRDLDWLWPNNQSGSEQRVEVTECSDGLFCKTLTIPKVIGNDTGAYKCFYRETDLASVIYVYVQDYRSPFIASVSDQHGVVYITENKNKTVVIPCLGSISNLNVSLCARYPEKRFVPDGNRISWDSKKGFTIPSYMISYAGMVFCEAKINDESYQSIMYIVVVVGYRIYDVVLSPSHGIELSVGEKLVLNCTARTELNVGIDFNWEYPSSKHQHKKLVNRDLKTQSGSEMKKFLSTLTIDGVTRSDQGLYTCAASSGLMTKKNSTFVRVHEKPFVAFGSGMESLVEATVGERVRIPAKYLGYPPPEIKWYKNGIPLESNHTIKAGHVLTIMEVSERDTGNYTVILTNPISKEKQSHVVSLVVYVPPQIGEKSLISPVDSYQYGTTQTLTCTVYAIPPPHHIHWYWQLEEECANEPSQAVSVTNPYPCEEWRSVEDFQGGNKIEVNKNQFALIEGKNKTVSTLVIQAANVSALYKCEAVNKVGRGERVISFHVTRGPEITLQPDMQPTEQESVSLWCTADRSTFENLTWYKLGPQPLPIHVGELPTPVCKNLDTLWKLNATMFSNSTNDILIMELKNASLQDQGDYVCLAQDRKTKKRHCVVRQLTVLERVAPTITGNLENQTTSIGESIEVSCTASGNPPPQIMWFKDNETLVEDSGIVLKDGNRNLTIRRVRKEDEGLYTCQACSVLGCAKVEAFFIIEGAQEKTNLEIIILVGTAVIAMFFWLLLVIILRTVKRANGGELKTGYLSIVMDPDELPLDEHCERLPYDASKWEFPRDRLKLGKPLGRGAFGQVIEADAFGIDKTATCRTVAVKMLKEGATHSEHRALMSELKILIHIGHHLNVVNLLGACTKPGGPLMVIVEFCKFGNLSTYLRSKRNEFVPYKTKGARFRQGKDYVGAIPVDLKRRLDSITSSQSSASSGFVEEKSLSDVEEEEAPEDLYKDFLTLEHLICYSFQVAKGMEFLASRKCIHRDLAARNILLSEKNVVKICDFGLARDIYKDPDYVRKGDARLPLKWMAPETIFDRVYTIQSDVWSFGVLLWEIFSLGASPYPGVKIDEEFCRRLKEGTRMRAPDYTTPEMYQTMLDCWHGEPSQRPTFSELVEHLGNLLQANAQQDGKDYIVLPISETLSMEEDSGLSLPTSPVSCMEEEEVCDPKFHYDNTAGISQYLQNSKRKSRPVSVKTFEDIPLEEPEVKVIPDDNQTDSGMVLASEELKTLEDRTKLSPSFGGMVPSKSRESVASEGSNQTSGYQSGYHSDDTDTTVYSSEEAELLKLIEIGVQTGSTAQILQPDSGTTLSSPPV

SMILES | inhibition [1] | Activity (Caspase-3 (Homo sapiens)) | inhibition (Tubulin (Homo sapiens)) | IC50 [2] | inhibition [3] | IC50 (MDA-MB-231) | IC50 (A549) | inhibition [4] | Activity (HT-29 [5]) | IC50 (HT-29 [6]; ht-29) | IC50 (HT-29 [6]; Homo sapiens, HT-29, 72 h)
CN(C)Cc1ccc2nc(NC(=O)N/N=C/c3cn(Cc4ccc(Cl)cc4)c4ccccc34)sc2c1 | 4.1% | 70.9% | 26% | 0.29 µM | 12.8% | 0.88 µM | 0.84 µM | 5.9% | 68.66% |  | 
CCN(CC)Cc1ccc2nc(NC(=O)N/N=C/c3cn(Cc4ccc(Cl)cc4)c4ccccc34)sc2c1 |  |  |  | 0.37 µM |  | 2.57 µM | 2.94 µM |  |  |  | 
CCN(CC)Cc1ccc2nc(NC(=O)N/N=C/c3c[nH]c4ccccc34)sc2c1 |  |  |  | 3.14 µM |  | 1.9 µM | 3.3 µM |  |  | 12.1 µM and 4.92 µM | 
CN(C)Cc1ccc2nc(NC(=O)N/N=C/c3c[nH]c4ccccc34)sc2c1 |  |  |  | 2.55 µM |  | 1.19 µM | 3.3 µM |  |  | 5 µM | 9.9 µM
CC1CCN(Cc2ccc3nc(NC(=O)N/N=C/c4cn(Cc5ccc(Cl)cc5Cl)c5ccccc45)sc3c2)CC1 |  |  |  | 1.66 µM |  | 3.14 µM | 3.64 µM |  |  | 2.12 µM and 5.62 µM | 
CCN(CC)Cc1ccc2nc(NC(=O)N/N=C/c3cn(Cc4ccccc4Cl)c4ccccc34)sc2c1 |  |  |  | 0.98 µM |  | 0.9 µM | 1.39 µM |  |  |  | 
CN(C)Cc1ccc2nc(NC(=O)N/N=C/c3cn(Cc4ccccc4Cl)c4ccccc34)sc2c1 |  |  |  | 1.6 µM |  | 1.18 µM | 1.08 µM |  |  |  | 
CC1CCN(Cc2ccc3nc(NC(=O)N/N=C4\C(=O)Nc5ccc(F)cc54)sc3c2)CC1 |  |  |  | 1.43 µM |  |  | 3.01 µM |  |  | 5.39 µM | 4.1 µM
Cc1ccc(Cn2cc(/C=N/NC(=O)Nc3nc4ccc(CN(C)C)cc4s3)c3ccccc32)cc1 |  |  |  | 0.2 µM |  | 1.22 µM | 1.6 µM |  |  |  | 
CCN(CC)Cc1ccc2nc(NC(=O)N/N=C/c3cn(Cc4ccc(C(C)(C)C)cc4)c4ccccc34)sc2c1 |  |  |  | 1.67 µM |  | 2.12 µM | 1.71 µM |  |  |  | 
CC1CCN(Cc2ccc3nc(NC(=O)N/N=C/c4cn(Cc5ccccc5)c5ccccc45)sc3c2)CC1 |  |  |  | 1.91 µM |  | 2.85 µM | 2.34 µM |  |  | 2.05 µM and 5.72 µM | 
CC1CCN(Cc2ccc3nc(NC(=O)N/N=C/c4cn(Cc5cccc(Cl)c5)c5ccccc45)sc3c2)CC1 |  |  |  | 0.28 µM |  | 2.11 µM | 2.81 µM |  |  | 0.73 µM and 6.14 µM | 
CN(C)Cc1ccc2nc(NC(=O)N/N=C/c3cn(Cc4ccc(Cl)cc4Cl)c4ccccc34)sc2c1 |  |  |  | 0.95 µM |  | 1.41 µM | 2 µM |  |  |  | 
CN(C)Cc1ccc2nc(NC(=O)N/N=C/c3cn(Cc4ccccc4)c4ccccc34)sc2c1 |  |  |  | 0.4 µM |  | 1.34 µM | 2.9 µM |  |  |  | 
CCN(CC)Cc1ccc2nc(NC(=O)N/N=C/c3cn(Cc4ccc(Cl)c(Cl)c4)c4ccccc34)sc2c1 |  |  |  | 0.61 µM |  | 4.49 µM | 1.47 µM |  |  | 0.63 µM and 6.2 µM | 
C=CCc1cccc(/C=N/NC(=O)CN2CCN(Cc3ccccc3)CC2)c1O [PAC-1] |  | 100% |  | 1.25 µM |  | 3.2 µM | 2.51 µM |  |  |  | 1.02 µM
Cc1ccc(Cn2cc(/C=N/NC(=O)Nc3nc4ccc(CN5CCC(C)CC5)cc4s3)c3ccccc32)cc1 |  |  |  | 0.41 µM |  | 1.14 µM | 2.18 µM |  |  | 1.03 µM and 5.94 µM | 

SMILES | inhibition [1] | Activity (Caspase-3 (Homo sapiens)) | inhibition (Tubulin (Homo sapiens)) | IC50 [2] | inhibition [3] | IC50 (MDA-MB-231) | IC50 (A549) | inhibition [4] | Activity (HT-29 [5]) | IC50 (HT-29 [6]; ht-29) | IC50 (HT-29 [6]; Homo sapiens, HT-29, 72 h)
CC1CCN(Cc2ccc3nc(NC(=O)N/N=C/c4cn(Cc5ccccc5Cl)c5ccccc45)sc3c2)CC1 |  |  |  | 1.08 µM |  | 1.36 µM | 3.33 µM |  |  | 1.57 µM and 5.89 µM | 
CCN(CC)Cc1ccc2nc(NC(=O)N/N=C/c3cn(Cc4ccc(Cl)cc4Cl)c4ccccc34)sc2c1 |  |  |  | 1.08 µM |  | 3.28 µM | 1.9 µM |  |  | 1.04 µM and 6.06 µM | 
CC1CCN(Cc2ccc3nc(NC(=O)N/N=C/c4cn(Cc5ccc(Cl)cc5)c5ccccc45)sc3c2)CC1 |  |  |  | 0.4 µM |  | 2.85 µM | 2.03 µM |  |  | 0.75 µM and 6.43 µM | 
CCN(CC)Cc1ccc2nc(NC(=O)N/N=C3\C(=O)Nc4ccc(OC(F)(F)F)cc43)sc2c1 |  |  |  | 2.11 µM |  |  | 1.99 µM |  |  | 1.9 µM and 5.72 µM | 
CN(C)Cc1ccc2nc(NC(=O)N/N=C3\C(=O)Nc4ccc(F)cc43)sc2c1 | 34.1% | 9.1% |  | 1.55 µM | 2.2% |  | 2.31 µM | 3.7% |  | 0.97 µM and 6.01 µM | 
CCN(CC)Cc1ccc2nc(NC(=O)N/N=C/c3cn(Cc4cccc(Cl)c4)c4ccccc34)sc2c1 |  |  |  | 0.22 µM |  | 2.05 µM | 2.41 µM |  |  |  | 
CCN(CC)Cc1ccc2nc(NC(=O)N/N=C3\C(=O)Nc4ccc(F)cc43)sc2c1 |  |  |  | 1.06 µM |  |  | 2.01 µM |  |  | 1.55 µM and 5.81 µM | 
CCN(CC)Cc1ccc2nc(NC(=O)N/N=C/c3cn(Cc4ccccc4)c4ccccc34)sc2c1 |  |  |  | 0.45 µM |  | 1.47 µM | 3.33 µM |  |  |  | 
CN(C)Cc1ccc2nc(NC(=O)N/N=C3\C(=O)Nc4ccc(Cl)cc43)sc2c1 |  |  |  | 1.17 µM |  |  | 3.18 µM |  |  | 2.57 µM and 5.59 µM | 
CC1CCN(Cc2ccc3nc(NC(=O)N/N=C/c4c[nH]c5ccccc45)sc3c2)CC1 |  |  |  | 4.13 µM |  | 2.46 µM | 3.58 µM |  |  | 15.2 µM and 4.82 µM | 
O=Cc1cn(Cc2ccc(Cl)cc2)c2ccccc12 |  |  |  | 0.85 µM |  | 26.1 µM | 2.48 µM |  |  |  | 1.71 µM
CC1CCN(Cc2ccc3nc(NC(=O)N/N=C/c4cn(Cc5ccc(C(C)(C)C)cc5)c5ccccc45)sc3c2)CC1 |  |  |  | 3.37 µM |  | 3.88 µM | 3.71 µM |  |  | 1.5 µM and 5.75 µM | 
CCN(CC)Cc1ccc2nc(NC(=O)N/N=C/c3cn(Cc4ccc(C)cc4)c4ccccc34)sc2c1 |  |  |  | 0.32 µM |  | 2.01 µM | 1.51 µM |  |  |  | 
CN(C)Cc1ccc2nc(NC(=O)N/N=C/c3cn(Cc4ccc(C(C)(C)C)cc4)c4ccccc34)sc2c1 |  |  |  | 0.81 µM |  | 2.23 µM | 1.85 µM |  |  |  | 
CN(C)Cc1ccc2nc(NC(=O)N/N=C/c3cn(Cc4cccc(Cl)c4)c4ccccc34)sc2c1 |  | 48.8% | 18% | 0.42 µM |  | 1.14 µM | 1.24 µM |  |  |  | 
CN(C)Cc1ccc2nc(NC(=O)N/N=C/c3cn(Cc4ccc(Cl)c(Cl)c4)c4ccccc34)sc2c1 |  |  |  | 1.36 µM |  | 1 µM | 0.94 µM |  |  |  | 
